From ChEMBL document CHEMBL4011658 (J Med Chem, 2017) come the findings set out here.

Values after ≈ are worked out from the molar mass of the structure shown. Active and inactive are the calls of the source.

The subject of one data set is Candida. The experiment in a line: Antifungal activity against Candida. Type of data set: functional.
Data set [1] in a line: Selectivity index, ratio of cytotoxicity against human BT549 cells to IC50 for Cryptococcus neoformans ATCC 90113. In kind it is toxicity, cell-based. As to conditions: read-out: Selectivity Index.
Data set [2] relates to Staphylococcus aureus. The experiment in a line: Antibacterial activity against Staphylococcus aureus ATCC 29213 after […] hrs by alamar blue dye based CLSI method. Type of data set: functional.
A short description of data set [3]: Selectivity index, ratio of cytotoxicity against African green monkey VERO cells to IC50 for Staphylococcus aureus ATCC 29213. Type of data set: toxicity, cell-based. As to conditions: read-out: Selectivity Index. A digest of the protocol:
(§1)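 Selectivity index is the ratio CTX/IC50. For CTX, cells were seeded at 25 000 per well and grown 24 h, then exposed to peptide up to 10 μg/mL for 48 h, with viability by neutral red uptake. […] The inoculum was 5 × 10^5 CFU/mL, with OD530 read before and after incubation.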

Data set [4] in a line: Selectivity index, ratio of cytotoxicity against human SK-MEL cells to IC50 for Staphylococcus aureus ATCC 29213. In kind it is toxicity, cell-based. The note with it: read-out: Selectivity Index. A digest of the protocol: as §1
For another data set, the system named is Aspergillus. The experiment in a line: Antifungal activity against Aspergillus. In kind it is functional.
The next data set concerns Cryptococcus neoformans. As to the kind of experiment: Antifungal activity against Cryptococcus neoformans ATCC 90113 after 70 to 74 hrs by alamar blue dye based CLSI method. In kind it is functional.
The subject of the next data set is LLC-PK1. The experiment in a line: Cytotoxicity against pig LLC-PK1 cells assessed as reduction in cell viability after 48 hrs by neutral red uptake assay. In kind it is cell-based, Sus scrofa. The note with it: llc-pk1, 48 h. In short, it runs like this:
(§2)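 Cells seeded at 25 000 per well and grown 24 h to confluence, then exposed to peptides up to 10 μg/mL for 48 h; viability by modified neutral red uptake; doxorubicin positive control, DMSO negative control.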

A short description of data set [5]: Selectivity index, ratio of cytotoxicity against African green monkey VERO cells to IC50 for Cryptococcus neoformans ATCC 90113. Type of data set: toxicity, cell-based. As to conditions: read-out: Selectivity Index.
Data set [6] relates to Staphylococcus aureus. The experiment in a line: Antibacterial activity against methicillin-resistant Staphylococcus aureus ATCC 33591 after 16 to 20 hrs by alamar blue dye based CLSI method. Type of data set: functional. (Resazurin is reduced to fluorescent resorufin, in cell work by metabolically active cells.)
Data set [7] can be described thus: Selectivity index, ratio of cytotoxicity against human SK-MEL cells to IC50 for Cryptococcus neoformans ATCC 90113. Type of data set: toxicity, cell-based. As to conditions: read-out: Selectivity Index.
The test system of another data set is Escherichia coli. The experiment in a line: Antibacterial activity against Escherichia coli ATCC 35218 after 16 to 20 hrs by alamar blue dye based CLSI method. In kind it is functional.
Data set [8] in a line: Selectivity index, ratio of cytotoxicity against pig LLC-PK1 cells to IC50 for Cryptococcus neoformans ATCC 90113. In kind it is toxicity, cell-based. The note with it: read-out: Selectivity Index.
Another data set deals with SK-MEL. The experiment in a line: Cytotoxicity against human SK-MEL cells assessed as reduction in cell viability after 48 hrs by neutral red uptake assay. In kind it is cell-based. A digest of the protocol: as §2
The nature of data set [9]: Selectivity index, ratio of cytotoxicity against pig LLC-PK1 cells to IC50 for Staphylococcus aureus ATCC 29213. In kind it is toxicity, cell-based. The note with it: read-out: Selectivity Index. In short, it runs like this:
as §1

Data set [10] is described as follows: Selectivity index, ratio of cytotoxicity against human SKOV3 cells to IC50 for Staphylococcus aureus ATCC 29213. Type of data set: toxicity, cell-based. As to conditions: read-out: Selectivity Index. A digest of the protocol: as §1
Data set [11] is described as follows: Selectivity index, ratio of cytotoxicity against human SKOV3 cells to IC50 for Cryptococcus neoformans ATCC 90113. In kind it is toxicity, cell-based. The note with it: read-out: Selectivity Index.
Data set [12] in a line: Selectivity index, ratio of cytotoxicity against human BT549 cells to IC50 for Staphylococcus aureus ATCC 29213. Type of data set: toxicity, cell-based. As to conditions: read-out: Selectivity Index. A digest of the protocol: as §1
For another data set, the system named is SK-OV-3. As to the kind of experiment: Cytotoxicity against human SKOV3 cells assessed as reduction in cell viability after 48 hrs by neutral red uptake assay. Type of data set: cell-based. As to conditions: sk-ov-3, 48 h. A digest of the protocol: as §2
A further data set relates to Vero. The experiment in a line: Cytotoxicity against African green monkey Vero cells assessed as reduction in cell viability after 48 hrs by neutral red uptake assay. In kind it is cell-based. The note with it: chlorocebus sabaeus. A digest of the protocol: as §2
The next data set relates to BT-549. The experiment in a line: Cytotoxicity against human BT549 cells assessed as reduction in cell viability after 48 hrs by neutral red uptake assay. As to conditions: bt-549, 48 h. Type of data set: cell-based. In short, it runs like this: as §2

Usually IC50 stands for the concentration that inhibits the measured activity by half. For orientation: MBC means the smallest concentration meeting the test's criterion for killing. For orientation: MIC means the least concentration at which growth counts as inhibited. In general, MFC refers to the lowest tested concentration that kills the fungus rather than only halting it. Turning to `CC(C)(C)OC(=O)N[C@@H](Cc1c[nH]c(-c2ccccc2)n1)C(=O)N[C@@H](Cc1c[nH]c2ccccc12)C(=O)N[C@@H](Cc1c[nH]c(-c2ccccc2)n1)C(=O)NCc1ccccc1`, the outcome with Candida, in the data set on Aspergillus and in the data set with Escherichia coli was inactive. The selectivity ratio in data set [1] was above 7.1; in data set [3] it was above 1.3; in data set [4], above 1.3; in data set [5], above 7.1; in data set [7], above 7.1; in [8] it was above 7.1. For the same molecule, the selectivity ratio in data set [9] is above 1.3; in data set [10], above 1.3; in data set [11] it was above 7.1; in data set [12], above 1.3. In addition, the values for the IC50 in the data set on Staphylococcus aureus [2], in the data set with Cryptococcus neoformans and with Staphylococcus aureus [6] were 7.6 µg/mL (≈ 9.27 µM), 1.4 µg/mL (≈ 1.71 µM) and 10.5 µg/mL (≈ 12.8 µM), respectively. Besides, the MBC in the data set on Staphylococcus aureus [2] and against Staphylococcus aureus [6] was above 20 µg/mL each time. The MIC against Staphylococcus aureus [2] is above 20 µg/mL; in the data set on Cryptococcus neoformans, 2.5 µg/mL (≈ 3.05 µM); in the data set on Staphylococcus aureus [6] it was above 20 µg/mL. In the data set with Cryptococcus neoformans, this molecule gave an MFC of 2.5 µg/mL (≈ 3.05 µM). For the same molecule, the Activity in the data set with LLC-PK1, in the data set with SK-MEL, in the data set with SK-OV-3, in the data set with Vero and in the data set with BT-549 was above 10 µg/mL each time.

With `COC(=O)[C@H](Cc1c[nH]c(-c2ccccc2)n1)NC(=O)[C@H](Cc1c[nH]c2ccccc12)NC(=O)[C@@H](N)Cc1c[nH]c(-c2ccccc2)n1`, the outcome with Candida, in the data set on Aspergillus and in the data set with Escherichia coli was inactive. Also, the selectivity ratio in [1], in [5], in data set [7], in data set [8] and in data set [11] was above 2.7 in each case. Besides, it took 3.71 µg/mL (≈ 5.75 µM) to reach half-maximal inhibition with Cryptococcus neoformans (IC50). This molecule came in with an MFC against Cryptococcus neoformans of 10 µg/mL (≈ 15.5 µM). The molecule also yielded an MIC in the data set with Cryptococcus neoformans of 10 µg/mL (≈ 15.5 µM). For the same molecule, the Activity in the data set with LLC-PK1, in the data set with SK-MEL, in the data set with SK-OV-3, with Vero and in the data set on BT-549 was above 10 µg/mL throughout.

Consider `Cc1ccc(-c2nc(C[C@H](NC(=O)[C@H](Cc3c[nH]c4ccccc34)NC(=O)[C@@H](N)Cc3c[nH]c(-c4ccc(C)cc4)n3)C(=O)NCc3ccccc3)c[nH]2)cc1`, for which the result in the data set on Candida, with Aspergillus and in the data set with Escherichia coli was inactive. The selectivity ratio in data set [1], in data set [5], in [7], in [8] and in data set [11] was above 1.8 in each case. In the data set with Cryptococcus neoformans, this molecule returned an IC50 of 5.56 µg/mL (≈ 7.43 µM). In the data set with Cryptococcus neoformans, this molecule displayed an MFC of 10 µg/mL (≈ 13.4 µM). Further, 10 µg/mL (≈ 13.4 µM) was the least that counted as inhibitory with Cryptococcus neoformans (MIC). Besides, the Activity with LLC-PK1, in the data set on SK-MEL, in the data set on SK-OV-3, with Vero and with BT-549 was above 10 µg/mL throughout.
